ChEMBL document CHEMBL5724801, “EUbOPEN Chemogenomics Library - Multiplex” (2024)
Values joined by “and” are separate entries in the source; they are usually repeats but may differ in a detail not shown here. Identical values can stand only once.

Test system: Fibroblast
Test: Multiplex assay against human fibroblast
Assay type: toxicity, cell-based
Summary of the method: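 Cells were classed with CellPathfinder machine-learning gating, first as Hoechst high-intensity objects or normal cells, then (normal cells) as healthy, pyknosed or fragmented nuclei, and finally (pyknosed cells) as mitotic or apoptotic. Staining of live cells at seeding used Hoechst33342, BioTracker Green Microtubule Cytoskeleton Dye, MitoTracker Red and Annexin V Alexa Fluor 680, with imaging on a CQ1 microscope at 37°C and 5% CO2 after compound addition. Tubulin, mitochondrial-mass and membrane-permeability phenotypes are per cents of healthy-nucleus cells.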

[1] = 12 h, 1 µM, compound concentration 1 uM
[2] = 12 h, 10 µM, compound concentration 10 uM
[3] = 24 h, 1 µM, compound concentration 1 uM
[4] = 24 h, 10 µM, compound concentration 10 uM
[5] = 48 h, 1 µM, compound concentration 1 uM
[6] = 48 h, 10 µM, compound concentration 10 uM

## CSc1nc(NC2CCCC2)c([N+](=O)[O-])c(NC2CCCC2)n1 [GS-39783]
[1]
  Population Apoptotic (%): 50% and 39%
  Population Fragmented Nuclei (%): 16% and 28%
  Population Healthy Nuclei (%): 66% and 46%
  Population Hoechst High Intensity Objects (%): 3% and 5%
  Population Membrane Permeable-Phenotype (%): 2% and 10%
  Population Mitochondria Different-Phenotype (%): 6% and 10%
  Population Mitotic Cells (%): 50% and 60%
  Population Normal (%): 96% and 94%
  Population Pyknosed Nuclei (%): 16% and 25%
  Population Tubulin-Different-Phenotype (%): 29% and 57%
  Total Cell Count: 137 and 135
[2]
  Population Apoptotic (%): 54% and 36%
  Population Fragmented Nuclei (%): 16% and 25%
  Population Healthy Nuclei (%): 62% and 52%
  Population Hoechst High Intensity Objects (%): 5% and 6%
  Population Membrane Permeable-Phenotype (%): 0% and 4%
  Population Mitotic Cells (%): 45% and 63%
  Population Normal (%): 94% and 93%
  Population Pyknosed Nuclei (%): 21%
  Population Tubulin-Different-Phenotype (%): 39% and 70%
  Total Cell Count: 184 and 165
[3]
  Population Apoptotic (%): 30% and 32%
  Population Fragmented Nuclei (%): 12% and 31%
  Population Healthy Nuclei (%): 69% and 44%
  Population Hoechst High Intensity Objects (%): 2%
  Population Membrane Permeable-Phenotype (%): 3% and 10%
  Population Mitochondria Different-Phenotype (%): 4% and 12%
  Population Mitotic Cells (%): 69% and 67%
  Population Normal (%): 97%
  Population Pyknosed Nuclei (%): 17% and 23%
  Population Tubulin-Different-Phenotype (%): 27% and 60%
  Total Cell Count: 132 and 133
[4]
  Population Apoptotic (%): 58% and 36%
  Population Fragmented Nuclei (%): 17% and 25%
  Population Healthy Nuclei (%): 65% and 52%
  Population Hoechst High Intensity Objects (%): 2% and 7%
  Population Membrane Permeable-Phenotype (%): 0% and 6%
  Population Mitochondria Different-Phenotype (%): 4% and 10%
  Population Mitotic Cells (%): 41% and 63%
  Population Normal (%): 97% and 92%
  Population Pyknosed Nuclei (%): 17% and 21%
  Population Tubulin-Different-Phenotype (%): 33% and 57%
  Total Cell Count: 172 and 164
[5]
  Population Apoptotic (%): 70% and 33%
  Population Fragmented Nuclei (%): 22% and 41%
  Population Healthy Nuclei (%): 69% and 44%
  Population Hoechst High Intensity Objects (%): 4% and 3%
  Population Mitochondria Different-Phenotype (%): 5% and 14%
  Population Mitotic Cells (%): 30% and 66%
  Population Normal (%): 95% and 96%
  Population Pyknosed Nuclei (%): 7% and 14%
  Population Tubulin-Different-Phenotype (%): 29% and 60%
  Total Cell Count: 134 and 129
[6]
  Population Apoptotic (%): 66% and 60%
  Population Fragmented Nuclei (%): 19% and 40%
  Population Healthy Nuclei (%): 65% and 46%
  Population Hoechst High Intensity Objects (%): 2% and 6%
  Population Membrane Permeable-Phenotype (%): 1% and 6%
  Population Mitochondria Different-Phenotype (%): 5% and 7%
  Population Mitotic Cells (%): 33% and 40%
  Population Normal (%): 97% and 93%
  Population Pyknosed Nuclei (%): 14% and 13%
  Population Tubulin-Different-Phenotype (%): 41% and 60%
  Total Cell Count: 168 and 193

## CN[C@@H](C)C(=O)N[C@H](C(=O)N1CCC[C@H]1C(=O)Nc1snnc1-c1ccccc1)C1CCCCC1 [GDC-0152]
[1]
  Population Apoptotic (%): 70% and 33%
  Population Fragmented Nuclei (%): 14% and 16%
  Population Healthy Nuclei (%): 68% and 56%
  Population Hoechst High Intensity Objects (%): 4% and 6%
  Population Membrane Permeable-Phenotype (%): 1% and 6%
  Population Mitochondria Different-Phenotype (%): 6% and 9%
  Population Mitotic Cells (%): 30% and 66%
  Population Normal (%): 95% and 93%
  Population Pyknosed Nuclei (%): 16% and 26%
  Population Tubulin-Different-Phenotype (%): 38% and 62%
  Total Cell Count: 127 and 121
[2]
  Population Apoptotic (%): 38% and 24%
  Population Fragmented Nuclei (%): 17% and 26%
  Population Healthy Nuclei (%): 59% and 34%
  Population Hoechst High Intensity Objects (%): 6% and 10%
  Population Membrane Permeable-Phenotype (%): 0%
  Population Mitochondria Different-Phenotype (%): 13% and 10%
  Population Mitotic Cells (%): 61% and 75%
  Population Normal (%): 93% and 90%
  Population Pyknosed Nuclei (%): 22% and 39%
  Population Tubulin-Different-Phenotype (%): 80% and 65%
  Total Cell Count: 144 and 150
[3]
  Population Apoptotic (%): 60% and 37%
  Population Fragmented Nuclei (%): 20% and 22%
  Population Healthy Nuclei (%): 63% and 55%
  Population Hoechst High Intensity Objects (%): 2% and 9%
  Population Membrane Permeable-Phenotype (%): 1% and 2%
  Population Mitochondria Different-Phenotype (%): 1% and 11%
  Population Mitotic Cells (%): 40% and 62%
  Population Normal (%): 97% and 90%
  Population Pyknosed Nuclei (%): 16% and 22%
  Population Tubulin-Different-Phenotype (%): 30% and 61%
  Total Cell Count: 123 and 133
[4]
  Population Apoptotic (%): 67% and 41%
  Population Fragmented Nuclei (%): 14% and 33%
  Population Healthy Nuclei (%): 58% and 34%
  Population Hoechst High Intensity Objects (%): 5% and 8%
  Population Membrane Permeable-Phenotype (%): 0% and 16%
  Population Mitochondria Different-Phenotype (%): 21% and 22%
  Population Mitotic Cells (%): 32% and 58%
  Population Normal (%): 94% and 91%
  Population Pyknosed Nuclei (%): 26% and 31%
  Population Tubulin-Different-Phenotype (%): 83% and 68%
  Total Cell Count: 135 and 157
[5]
  Population Apoptotic (%): 47% and 57%
  Population Fragmented Nuclei (%): 23% and 38%
  Population Healthy Nuclei (%): 60% and 44%
  Population Hoechst High Intensity Objects (%): 1% and 5%
  Population Membrane Permeable-Phenotype (%): 0% and 2%
  Population Mitotic Cells (%): 52% and 42%
  Population Normal (%): 98% and 94%
  Population Pyknosed Nuclei (%): 16% and 17%
  Population Tubulin-Different-Phenotype (%): 48% and 67%
  Total Cell Count: 132 and 159
[6]
  Population Apoptotic (%): 76% and 44%
  Population Fragmented Nuclei (%): 23% and 39%
  Population Healthy Nuclei (%): 45% and 42%
  Population Hoechst High Intensity Objects (%): 6%
  Population Membrane Permeable-Phenotype (%): 0% and 19%
  Population Mitochondria Different-Phenotype (%): 22% and 17%
  Population Mitotic Cells (%): 23% and 55%
  Population Normal (%): 93%
  Population Pyknosed Nuclei (%): 31% and 18%
  Population Tubulin-Different-Phenotype (%): 81% and 88%
  Total Cell Count: 145 and 159

## COc1cc(C(=O)N2CC[C@@H](O)[C@@H](N)C2)cc2nc(-c3cc4ccccc4n3CC3CC3)n(C)c12.Cl
[1]
  Population Apoptotic (%): 21% and 48%
  Population Fragmented Nuclei (%): 25% and 24%
  Population Healthy Nuclei (%): 62% and 44%
  Population Hoechst High Intensity Objects (%): 2% and 3%
  Population Membrane Permeable-Phenotype (%): 0% and 10%
  Population Mitochondria Different-Phenotype (%): 4% and 14%
  Population Mitotic Cells (%): 78% and 51%
  Population Normal (%): 97% and 96%
  Population Pyknosed Nuclei (%): 12% and 31%
  Population Tubulin-Different-Phenotype (%): 55% and 69%
  Total Cell Count: 160 and 130
[2]
  Population Apoptotic (%): 60% and 48%
  Population Fragmented Nuclei (%): 22% and 30%
  Population Healthy Nuclei (%): 57% and 44%
  Population Hoechst High Intensity Objects (%): 6% and 10%
  Population Membrane Permeable-Phenotype (%): 0% and 2%
  Population Mitochondria Different-Phenotype (%): 34% and 25%
  Population Mitotic Cells (%): 40% and 51%
  Population Normal (%): 93% and 89%
  Population Pyknosed Nuclei (%): 19% and 25%
  Population Tubulin-Different-Phenotype (%): 97% and 92%
  Total Cell Count: 271 and 179
[3]
  Population Apoptotic (%): 55% and 60%
  Population Fragmented Nuclei (%): 24% and 31%
  Population Healthy Nuclei (%): 62% and 36%
  Population Hoechst High Intensity Objects (%): 3% and 4%
  Population Membrane Permeable-Phenotype (%): 0% and 4%
  Population Mitotic Cells (%): 45% and 39%
  Population Normal (%): 96% and 95%
  Population Pyknosed Nuclei (%): 13% and 31%
  Population Tubulin-Different-Phenotype (%): 51% and 79%
  Total Cell Count: 158 and 125
[4]
  Population Apoptotic (%): 73% and 62%
  Population Fragmented Nuclei (%): 15% and 27%
  Population Healthy Nuclei (%): 68% and 54%
  Population Hoechst High Intensity Objects (%): 7% and 5%
  Population Membrane Permeable-Phenotype (%): 0% and 3%
  Population Mitochondria Different-Phenotype (%): 55% and 41%
  Population Mitotic Cells (%): 26% and 37%
  Population Normal (%): 92% and 94%
  Population Pyknosed Nuclei (%): 16% and 17%
  Population Tubulin-Different-Phenotype (%): 94% and 92%
  Total Cell Count: 274 and 174
[5]
  Population Apoptotic (%): 80% and 64%
  Population Fragmented Nuclei (%): 22% and 38%
  Population Healthy Nuclei (%): 67% and 41%
  Population Hoechst High Intensity Objects (%): 6% and 1%
  Population Membrane Permeable-Phenotype (%): 0% and 3%
  Population Mitochondria Different-Phenotype (%): 8% and 16%
  Population Mitotic Cells (%): 20% and 35%
  Population Normal (%): 93% and 98%
  Population Pyknosed Nuclei (%): 10% and 20%
  Population Tubulin-Different-Phenotype (%): 44% and 80%
  Total Cell Count: 161 and 153
[6]
  Population Apoptotic (%): 86%
  Population Fragmented Nuclei (%): 20% and 32%
  Population Healthy Nuclei (%): 64% and 55%
  Population Hoechst High Intensity Objects (%): 8% and 4%
  Population Membrane Permeable-Phenotype (%): 0%
  Population Mitochondria Different-Phenotype (%): 62% and 36%
  Population Mitotic Cells (%): 13%
  Population Normal (%): 91% and 95%
  Population Pyknosed Nuclei (%): 15% and 11%
  Population Tubulin-Different-Phenotype (%): 94%
  Total Cell Count: 256 and 193
